Where a name gives a salt, the structure may show the parent alone.
What was measured:
Sus scrofa [1] = organism: Sus scrofa; assay: Inhibition of porcine kidney tissue non-specific alkaline phosphatase assessed as residual enzyme activity at 0.4 mM in presence of 1% DMSO at pH 10.4 at 37 degC relative to untreated control
[2] = biological target: Intestinal-type alkaline phosphatase (Bos taurus) (UniProt P19111); assay: Inhibition of bovine intestinal alkaline phosphatase assessed as residual enzyme activity at 0.1 mM in presence of 1% DMSO at pH 10.4 at 37 degC relative to untreated control
Chain of Intestinal-type alkaline phosphatase (Bos taurus) (P19111 20-506 limits assumed): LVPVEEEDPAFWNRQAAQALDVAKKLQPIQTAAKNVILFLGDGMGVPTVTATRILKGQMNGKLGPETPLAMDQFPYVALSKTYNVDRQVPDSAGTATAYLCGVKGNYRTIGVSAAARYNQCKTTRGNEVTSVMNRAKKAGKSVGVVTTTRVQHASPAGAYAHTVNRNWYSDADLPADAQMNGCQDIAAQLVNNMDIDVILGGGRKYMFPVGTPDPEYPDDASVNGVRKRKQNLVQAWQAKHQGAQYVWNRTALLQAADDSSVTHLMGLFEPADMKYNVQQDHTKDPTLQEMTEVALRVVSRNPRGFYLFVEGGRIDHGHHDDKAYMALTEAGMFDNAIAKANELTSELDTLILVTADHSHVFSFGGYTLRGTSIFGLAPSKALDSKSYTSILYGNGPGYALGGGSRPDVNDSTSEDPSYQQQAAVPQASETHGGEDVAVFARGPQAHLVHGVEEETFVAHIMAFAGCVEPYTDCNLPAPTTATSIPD
Method in brief: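 Screening in 25 mM piperazine, 25 mM glycylglycine, 5 mM MgCl2, 5 µM ZnCl2, pH 10.4, 37 °C. BIAP (0.1–0.3 µg/mL) preincubated 10 min with 0.1 mM compound (final DMSO 1% v/v), no substrate. Reaction started with 0.05 mM pNPP; read at 420 nm (ε 18.6 cm⁻¹ mM⁻¹). Activity given relative to inhibitor-free control; sample-to-sample error 5%.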

[3] = Inhibition of porcine kidney tissue non-specific alkaline phosphatase at pH 7.8 at 37 degC; set-up: species or system Sus scrofa
Sus scrofa [4] = organism: Sus scrofa; assay: Inhibition of porcine kidney tissue non-specific alkaline phosphatase assessed as residual enzyme activity at 0.4 mM in presence of 4% DMSO at pH 10.4 at 37 degC relative to untreated control

SMILES	Activity (Sus scrofa [1]) [%]	Activity [2] [%]	Ki [3] [µM]	Activity (Sus scrofa [4]) [%]
FC(F)c1c(-c2cccnc2)sc2ccccc12	79	103	–	–
c1ccc2c(C3CN4CCSC4=N3)csc2c1 (stereo not drawn)	–	100	135	19
c1ccc([C@H]2CN3CCSC3=N2)cc1 [LEVAMISOLE HYDROCHLORIDE]	–	99	93	10
C1=CN2CC(c3csc4ccccc34)N=C2S1 (stereo not drawn)	–	99	85	11
CN(C)c1ccc(-c2sc3ccccc3c2C#N)cc1	–	82	–	83
O=Cc1c(-c2ccc(C(F)(F)F)cc2)sc2ccccc12	–	30	–	80
Cc1ccc(-c2cc3ccccc3s2)c([N+](=O)[O-])c1	–	127	–	97
COc1ccc(C(=O)c2c(-c3ccc(OC)cc3[N+](=O)[O-])sc3ccccc23)cc1	–	95	–	100
N#Cc1csc2ccccc12	–	92	–	92
c1ccc(Oc2csc3ccccc23)cc1	–	104	–	89
[O-][s+]1cc(Oc2ccc(Cl)cc2)c2ccccc21 (stereo not drawn)	–	122	–	103
COc1ccc(-c2sc3ccccc3c2CN)c(N)c1	–	103	–	103
NCc1c(-c2ccccc2)sc2ccccc12	–	148	–	76
N#Cc1c(-c2ccc(C(F)(F)F)cc2)sc2ccccc12	–	96	–	97
COc1ccc(-c2sc3ccccc3c2C(=O)c2ccccc2OC)c([N+](=O)[O-])c1	–	117	–	111
